Test results taken from ChEMBL document CHEMBL4316661, “Securinega Alkaloids from the Twigs of Securinega suffruticosa and Their Biological Activities” (J Nat Prod, 2019).

Key:
A549 = experiment: Cytotoxicity against human A549 cells after 48 hrs by SRB assay; format: cell-based; conditions: A549, 48 h
SK-OV-3 = experiment: Cytotoxicity against human SKOV3 cells after 48 hrs by SRB assay; format: cell-based; conditions: SK-OV-3, 48 h
SK-MEL-2 = experiment: Cytotoxicity against human SK-MEL-2 cells after 48 hrs by SRB assay; format: cell-based; conditions: SK-MEL-2, 48 h
HCT-15 = experiment: Cytotoxicity against human HCT15 cells after 48 hrs by SRB assay; format: cell-based; conditions: HCT-15, 48 h
C6 = experiment: Neuroprotective activity in rat C6 cells assessed as NGF secretion at 20 uM after 24 hrs by ELISA relative to control; format: functional
Method in brief: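 C6 cells given 20 μM of each compound for 24 h. NGF secreted into the C6-conditioned medium quantified by ELISA, as a percentage of the untreated control (set at 100%). Means ± SD of three independent experiments.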

[1] = Cytotoxicity against rat C6 cells assessed as cell viability at 20 uM after 24 hrs by MTT assay relative to control; format: cell-based; conditions: read-out: Activity
Method in brief: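 C6 cells treated with 20 μM of each compound. Viability determined by MTT assay and expressed as a percentage. Means ± SD of three independent experiments.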

BV-2 [2] = experiment: Antiinflammatory activity in mouse BV2 cells assessed as inhibition of LPS-induced nitrite production after 24 hrs by Griess assay; format: functional, cell-based; conditions: BV-2, 24 h
Method in brief: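 LPS-activated murine microglial BV-2 cells. IC50 taken as the concentration (μM) giving 50% inhibition of NO production. Means of three independent experiments, as means ± SD.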

[3] = (§1) Cytotoxicity against mouse BV2 cells assessed as cell viability at 20 uM after 24 hrs by MTT assay relative to control; format: cell-based, BV-2; conditions: BV2 cells, read-out: Activity
Method in brief: (§2)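 BV-2 microglia exposed to 20 μM of each compound. Viability read by MTT and given as a percentage. Means ± SD of three independent experiments.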

BV-2 [4] = experiment: as §1; format: cell-based; conditions: bv-2, 24 h, 20 µM; method in brief: as §2

SMILES	IC50 (A549) [µM]	IC50 (SK-OV-3) [µM]	IC50 (SK-MEL-2) [µM]	IC50 (HCT-15) [µM]	Activity (C6) [%]	viability at 24 h, 20 µM [1] [%]	IC50 (BV-2 [2]) [µM]	viability at 24 h, 20 µM [3] [%]	Activity (BV-2 [4])
O=C1C=C2C=C[C@@H]3C[C@@]2(O1)[C@@H]1CCC(=O)C(=O)N31	> 10	> 10	> 10	> 10	172.7	101	–	–	–
COc1cc([C@@H]2c3cc4c(cc3[C@@H](O[C@@H]3O[C@@H]5CO[C@@H](C)O[C@H]5[C@H](O)[C@H]3O)[C@H]3COC(=O)[C@H]23)OCO4)cc(OC)c1O [ETOPOSIDE]	0.7	1.8	0.3	0.3	–	–	–	–	–
CO[C@H]1CCN2[C@@H]3C=CC4=CC(=O)O[C@]4(C3)[C@H]2C1	> 10	> 10	> 10	> 10	–	–	7.7	108	–
O=C1C=C2C=C[C@H]3C[C@@]2(O1)[C@@H]1C[C@@H](O)CCN1O3	> 10	> 10	> 10	> 10	–	–	–	–	–
CCCCC/C=C/C(=O)CCc1ccc(O)c(OC)c1 [SHOGAOL]	–	–	–	–	138.7	112	–	–	–
CO[C@H]1CCN2O[C@]34C=C[C@H](O)C[C@]3(OC(=O)C4)[C@@H]2C1	> 10	> 10	> 10	> 10	–	–	–	–	–
O=C1C=C2C=C[C@H](O)C[C@@H]2O1	> 10	> 10	> 10	> 10	–	–	–	–	–
O=C1C=C2C=C[C@@H]3C[C@@]2(O1)[C@@H]1[C@H]2O[C@H]2CCN31	> 10	> 10	> 10	> 10	145.3	101	12.6	92.8	–
CO[C@H]1CCN2O[C@@H]3C=CC4=CC(=O)O[C@]4(C3)[C@@H]2C1 [SECURINEGA AMAMINE D]	> 10	> 10	> 10	> 10	–	–	23.9	86.5	–
CO[C@H]1CCN2[C@@H]3C=CC4=CC(=O)O[C@]4(C3)[C@@H]2C1	> 10	> 10	> 10	> 10	–	–	31.5	88.7	–
O=C1C=C2C=C[C@H]3C[C@]2(O1)[C@H]1CCCCN1O3	> 10	> 10	> 10	> 10	–	–	12.1	96.7	–
CO[C@H]1CCN2O[C@H]3C=CC[C@@]4(OC(=O)C=C34)[C@@H]2C1	> 10	> 10	> 10	> 10	–	–	–	–	–
O=C1C=C2C=C[C@H](O)C[C@]2(c2ccccn2)O1	> 10	> 10	> 10	> 10	–	–	–	–	–
CNC(=N)NCCC[C@H](N)C(=O)O [TILARGININE]	–	–	–	–	–	–	–	99.7	–
O=C1C=C2C=C[C@@H]3C[C@@]2(O1)[C@@]1(O)[C@H]2O[C@H]2CCN31	6.8	3.4	1.9	1.5	–	–	–	–	Toxic
O=C1C=C2C=CCC[C@]2(c2ccccn2)O1	> 10	> 10	> 10	> 10	–	–	–	–	–
O=C1C=C2C=C[C@@H]3C[C@@]2(O1)[C@H]1CCCCN31 [SECURININE]	> 10	> 10	> 10	> 10	141.1	102	1.1	101	–
